Bioassay records as filed in PubChem.
Shown are actives, neighbours in structure and some others; about 4% of the full set was active somewhere.
bCat nuc transl = modulators of beta-catenin nuclear translocation. HeLa beta-catenin nuclear translocation, immunofluorescence imaging. nuclear translocation activity, % at 5 µM. 0.3% of 190,000 active. AID 1665;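 active = nuclear translocation activity above 50% at 5 µM, with a well cell count of 50 or more; inconclusive = wells under 50 cells across six images, flagged as toxic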;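 also: per-cell ratio of nuclear to cytoplasmic median beta-catenin stain intensity; plate controls were DMSO negative control for no effect and GSK-3 inhibitor IX positive control for full effect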
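System: HeLa cells, endogenous beta-catenin; compound dosing: 5 µM primary single dose, 0.1% DMSO, 0.02–20 µM confirmation series; incubation: 24 h compound exposure at 37°C, 5% CO2; signal: beta-catenin immunofluorescence imaging with DAPI; evaluation: % activation, nuclear-to-cytoplasmic median beta-catenin signal ratio per cell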
Pf gamet viab = kills late stage P. falciparum gametocytes; 0.065% of 150,000 active; inhibition, % at 10.9 µM; P. falciparum stage V gametocytes, ATP luminescence, 24 h;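 active = inhibition above the mean plus 3 SD of compounds within the control limits, set per campaign, cut at about 38% in these data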;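 also: 0% = DMSO wells and 100% = medium only without gametocytes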
MT stabilizer = stabilizes microtubules in HeLa cells | 0.83% of 200,000 active | % tubulin-high responders, % at 10 µM | AID 2205 | HeLa tubulin immunostaining HCS, 24 h; share of cells brighter than vehicle mean+2SD;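 active = plate Z-score above 3 for both tubulin-high and condensed-nucleus cell shares, with cell loss under 80%, at 10 µM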;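 also: anti alpha tubulin signal scored within the nucleus-defined area of each cell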
WT yeast gro inh = growth inhibition of WT yeast, mitochondrial fusion screen | AID 1362 | mitochondrial fusion phenotypic screen, WT strain | inhibition, % at 10 µM | 2.1% of 190,000 active; in the data active = inhibition above about 58%; tested in S. cerevisiae
Cl transport mod = modulates chloride dependent transport by human KCC2; B-score of Tl+ flux slope (higher = more flux/activation; lower = inhibition) at 10 µM; AID 1456; Q9H2X9; 2.2% of 190,000 active; KCC2 cells, thallium flux FluoZin-2 fluorescence;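 active = thallium flux slope and its plate-corrected score both differing from the plate sample mean at a set confidence after two filtering rounds, in either direction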;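 also: slope of fluorescence scaled to starting intensity during 10 to 20 s after thallium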
Target sequence (Q9H2X9 whole entry, looked up): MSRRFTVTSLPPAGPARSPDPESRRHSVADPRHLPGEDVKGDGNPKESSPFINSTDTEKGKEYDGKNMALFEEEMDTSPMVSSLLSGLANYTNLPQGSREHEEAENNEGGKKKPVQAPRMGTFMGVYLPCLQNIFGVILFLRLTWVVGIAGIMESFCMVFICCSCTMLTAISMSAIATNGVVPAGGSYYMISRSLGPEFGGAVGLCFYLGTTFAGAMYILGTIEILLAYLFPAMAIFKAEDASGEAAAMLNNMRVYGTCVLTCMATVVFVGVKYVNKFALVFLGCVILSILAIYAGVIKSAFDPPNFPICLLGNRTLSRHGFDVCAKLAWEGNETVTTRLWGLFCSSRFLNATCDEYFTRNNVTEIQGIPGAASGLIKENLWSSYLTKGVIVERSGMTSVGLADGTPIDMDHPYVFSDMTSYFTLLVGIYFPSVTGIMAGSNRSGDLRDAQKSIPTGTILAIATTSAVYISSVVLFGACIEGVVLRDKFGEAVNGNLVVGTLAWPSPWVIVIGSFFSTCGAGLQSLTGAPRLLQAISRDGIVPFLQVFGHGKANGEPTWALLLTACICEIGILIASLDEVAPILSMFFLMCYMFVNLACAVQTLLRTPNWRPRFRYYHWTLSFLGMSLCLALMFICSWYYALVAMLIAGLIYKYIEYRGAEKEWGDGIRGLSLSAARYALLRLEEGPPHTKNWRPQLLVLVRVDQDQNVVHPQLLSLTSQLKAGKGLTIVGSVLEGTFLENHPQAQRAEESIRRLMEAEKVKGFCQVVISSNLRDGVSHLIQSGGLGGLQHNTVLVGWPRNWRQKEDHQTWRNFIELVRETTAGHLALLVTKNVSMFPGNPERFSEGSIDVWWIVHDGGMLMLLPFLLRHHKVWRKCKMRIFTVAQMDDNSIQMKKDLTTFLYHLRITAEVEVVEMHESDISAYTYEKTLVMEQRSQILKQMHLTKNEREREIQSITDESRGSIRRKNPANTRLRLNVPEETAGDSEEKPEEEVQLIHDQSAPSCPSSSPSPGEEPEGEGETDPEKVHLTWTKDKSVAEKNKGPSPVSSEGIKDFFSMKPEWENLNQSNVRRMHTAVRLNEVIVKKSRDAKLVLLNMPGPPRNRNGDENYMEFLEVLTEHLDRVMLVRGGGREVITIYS
KCC2 secondary = KCC2 (human) modulation, secondary assay; shares compounds with Cl transport mod; AID 1713; HEK293-KCC2, thallium flux, FluoZin2 fluorescence; active compounds read high; normalised thallium flux (F/F0 slope) at 10 µM; 15% of 3,700 active;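 active = thallium flux slope above the same plate's solvent-only control mean plus 3 SD; inconclusive = the two replicate wells disagree; inactive = no significant difference from solvent-only control wells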
KCC2 bumet counter = thallium flux persisting under bumetanide in KCC2 cells, counter-screen secondary assay. shares compounds with Cl transport mod. HEK293-KCC2 + bumetanide/ouabain, thallium flux FluoZin2; active compounds read high. normalized thallium flux at 10 µM. 49% of 3,700 active. AID 1714;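 active = thallium entry rate above the same plate's blocked-transporter control wells by more than 3 SD; inconclusive = the two repeat wells disagree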;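 also: raw slope of fluorescence over initial fluorescence between 10 and 20 s after thallium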
KCC2 secondary2 = confirmation of human KCC2 transport modulators. HEK293-KCC2, thallium flux FluoZin2 fluorescence; actives lie on both sides; F/F0 rise rate, 10–20 s post-thallium. shares compounds with Cl transport mod. 23% of 3,700 active. normalized thallium flux at 10 µM;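 active = thallium flux slope more than 3 SD above or below the plate's solvent-only control mean, mostly below; inconclusive = the two repeat wells disagreed; inactive = no significant shift from solvent-only controls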;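 also: raw slope with 0.1% DMSO as baseline and bumetanide as block control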
HEK293 Tl flux = parental HEK flux effect, counter-screen; thallium flux rate (normalised fluorescence) at 10 µM; 46% of 3,700 active; shares compounds with Cl transport mod; HEK293 parental cells, thallium flux FluoZin2, ouabain; baseline-ratio fluorescence slope, 10–20 s after thallium;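 active = thallium flux rate significantly above the same plate's solvent-only control wells, beyond their mean plus 3 SD; inconclusive = the two replicate wells gave conflicting results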
KCC2 retest ouab = modulates human KCC2 on retest with ouabain. raw Tl+ flux slope (below DMSO = inhibition, above = activation) at 10 µM. AID 1717. 48% of 3,700 active. HEK293-KCC2, thallium flux FluoZin2 fluorescence; bidirectional: low = inhibitor, high = activator. shares compounds with Cl transport mod;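 active = thallium flux slope beyond 3 SD from same-plate DMSO control mean in most replicates, usually higher, sometimes lower; inconclusive = repeat tests gave conflicting results; inactive = no significant difference from controls in most replicates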;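 also: slope of initial-normalized fluorescence between seconds 10 and 20 after thallium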
HEK293 Tl flux2 = counter-screen for KCC2 modulators: effect in parental HEK293 cells | 33% of 3,700 active | AID 1718 | thallium flux FluoZin-2 fluorescence slope | shares compounds with Cl transport mod | thallium flux slope at 10 µM;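 active = thallium flux slope above the same plate's solvent-control mean plus 3 SD in both duplicate wells; inconclusive = duplicate wells that disagreed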;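 also: run without ouabain in cells lacking the KCC2 cotransporter; slope of fluorescence scaled to its starting value between 10 and 20 s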
The depositor's hits bear a star; ? = inconclusive; nt = no result given.

SMILES	bCat nuc transl	Pf gamet viab	MT stabilizer	WT yeast gro inh	Cl transport mod	KCC2 secondary	KCC2 bumet counter	KCC2 secondary2	HEK293 Tl flux	KCC2 retest ouab	HEK293 Tl flux2
CC(C)(C)c1cc(CCC(=O)NNC(=S)NC(=O)c2ccccc2)cc(C(C)(C)C)c1O	-0.2	nt	4.8	12.0	53.8*	0.0334*	0.105*	0.0357	0.0906*	0.0822*	0.0199*
CCOC(=O)C1(CCCc2ccccc2)CCN(C(=O)CCOC)CC1	-0.5	nt	2.9	-13.0	-0.158	nt	nt	nt	nt	nt	nt
O=C(C[n+]1ccccc1)c1ccc(-c2ccccc2)cc1	1.4	-5.4	2.1	10.0	-4.65*	0.0147	0.00475	0.0222*	0.00775	0.0135	0.011
COc1ccc(C)cc1S(=O)(=O)Nc1cc(Cl)ccc1Cl	-0.7	-1.4	2.7	8.0	8.97*	0.0169	0.0131*	0.0309	0.012*	0.0195	0.0133*
CCCOC(=O)c1ccc(Oc2cn[nH]c2-c2ccc(OCC)cc2O)cc1	-5.6	nt	5.0	-11.5	nt	nt	nt	nt	nt	nt	nt
Cc1ccccc1-n1c(=S)[nH]c2nc3c(cc2c1=O)CCCC3	0.1	nt	1.9	-1.5	25*	0.0255*	0.0689*	0.0454*	0.0462*	0.0434*	0.035*
Cc1cc(NC(=O)c2ccc(S(=O)(=O)N3CCCC3)cc2)nc2c1c(=O)oc1ccccc12	0.2	-15.6	2.9	-4.3	nt	0.00915	0.00698	0.0301	0.00786	0.0186	?
Cc1ccc(-c2n[nH]c(=S)n2/N=C/c2ccc(C)o2)cc1	1.1	8.8	1.6	-5.9	3.7*	?	0.0182*	0.0319	0.0143*	0.0259*	0.0117
Cc1ccc(NC(=O)c2ccccc2NS(=O)(=O)c2ccc(Cl)s2)cc1	1.4	-9.7	2.5	81.6*	-3.71*	0.00711	?	0.022*	0.00717	?	0.0101
CCOc1cc(OCC)cc(C(=O)NC(=S)Nc2cccc(C(F)(F)F)c2)c1	-0.5	-4.2	2.2	2.5	3.34*	0.00577	0.0136*	0.0343	0.0128*	?	0.0136*
Cc1ccccc1-c1nnc(Cc2ccccc2)o1	-1.1	1.7	3.2	-2.4	0.0125	nt	nt	nt	nt	nt	nt
COc1ccc(NC(=O)c2cccc(S(=O)(=O)N3CCc4ccccc43)c2)cn1	-3.0	-9.3	2.4	28.3	-1.17	nt	nt	nt	nt	nt	nt
O=C(CSc1nnc(-c2ccco2)n1Cc1ccccc1)NCc1ccccc1	-2.6	-11.1	2.9	9.0	-0.0703	nt	nt	nt	nt	nt	nt
Cc1ccc(O)c(C(=O)c2cnc3c(c2)CN(C)C(=O)N3)c1	-0.3	nt	6.9	11.5	-0.0364	nt	nt	nt	nt	nt	nt
c1ccc(C2=Nn3c(nnc3-c3n[nH]c4c3CCC4)SC2)cc1	0.6	-5.5	5.3	10.6	-0.963	nt	nt	nt	nt	nt	nt
COc1ccc2c(-c3ccccc3)cc(SC(C)C(N)=O)nc2c1 (stereo not given)	-2.9	10.6	2.2	19.1	5.47*	0.00983	0.00805*	0.0336	0.0143*	0.0232	?
O=c1nc(-c2ccccc2)n(-c2ccccc2)[nH]1	-4.3	nt	2.0	-19.6	-1.03	nt	nt	nt	nt	nt	nt
O=C(NC1CCCC1)c1sc(=S)n2c1[nH]c(=O)c1ccccc12	-0.5	10.4	4.1	10.1	23.8*	0.0155*	0.0522*	0.0301	0.0243*	0.0451*	0.0136*
CC(C)c1ccc(NC(=O)c2cnn(-c3ccccc3)c2NC(=O)c2ccco2)cc1	1.3	4.2	1.8	7.2	-3.72*	0.00688	?	0.0263*	0.00725	?	0.0108
CCc1nc2nc(C)cc(Nc3cccc(C(F)(F)F)c3)n2n1	-2.2	2.8	4.1	14.6	-1.14	nt	nt	nt	nt	nt	nt
CN1CCN(C(=O)c2ccc(CS(=O)(=O)c3c(Cl)cccc3Cl)o2)CC1	-4.0	nt	4.3	3.7	-3.31*	0.0059	0.00466	0.0334	0.00767	0.0181	0.0116
COc1ccc(CCN(C)C(=S)NC(=O)c2ccc(F)cc2Cl)cc1OC	-1.3	14.2	2.3	19.1	9.81*	0.0152*	0.036*	0.0275	0.0168*	0.0333*	0.0105*
C(=N\NC(=Nc1ccccc1)c1ccccn1)/c1ccccn1	0.4	-0.7	2.8	1.6	0.821	nt	nt	nt	nt	nt	nt
O=C1CC(c2ccccc2)=NN1c1nc(-c2ccccc2)cs1	3.2	-10.8	5.0	-10.4	9.67*	0.0133*	0.0391*	0.03	0.013*	0.0345*	?
COCc1nc2ccccc2n1Cc1ccccc1C	0.1	2.1	4.0	7.4	nt	nt	nt	nt	nt	nt	nt
SMILES	bCat nuc transl	Pf gamet viab	MT stabilizer	WT yeast gro inh	Cl transport mod	KCC2 secondary	KCC2 bumet counter	KCC2 secondary2	HEK293 Tl flux	KCC2 retest ouab	HEK293 Tl flux2
CCn1ncc(CN2CCCC(CNC(=O)c3ccc(F)cc3)C2)c1C (stereo not given)	-0.2	8.7	1.9	1.8	-6.17*	0.0162	0.00519	0.0282	0.00746	0.0168	0.0106
c1ccc(CNc2ncnc3sc4c(c23)CCC4)nc1	0.1	-15.0	4.2	0.3	-4.24*	0.00974	0.00491	0.0322	0.0059*	0.0206	0.01
COc1ccc2nc(NC(=S)NC(=O)c3ccco3)sc2c1	0.6	-16.3	6.2	-6.0	80.2*	0.0302*	0.143*	0.0301*	0.0746*	0.0974*	0.0386*
Cn1cc(SCC(=O)N2CCN(c3ccccc3)CC2)c2ccccc21	nt	nt	5.4	-3.1	-5.18*	0.00632	0.00499	0.0234*	0.00689	0.0145*	0.00951
Cc1nc2c3ccccc3n(Cc3ccccc3F)c2s1	-1.7	14.2	2.9	46.0	-0.281	nt	nt	nt	nt	nt	nt
CCCNC(=O)c1ccccc1NC(=O)COc1ccc(OC)cc1	-6.2	nt	3.1	1.1	6.48*	0.009	?	0.0328	0.00802	0.0212	0.0111
COc1ccc(C2CC(=O)c3c(C)nc(N4CCN(Cc5ccccc5)CC4)nc3C2)cc1OC (stereo not given)	-0.3	-26.8	3.4	-6.9	nt	nt	nt	nt	nt	nt	nt
COC(=O)c1sccc1NC(=O)CSc1ccccc1NS(=O)(=O)c1ccc(Br)cc1	-5.8	nt	0.7	5.5	3.53*	0.00826	0.0128*	0.0367	0.0157*	0.0237	0.0126*
CC12CN3CC(C)(CN(C1)C3c1ccc3c(c1)OCO3)C2O (stereo not given)	0.0	3.0	nt	nt	0.57	nt	nt	nt	nt	nt	nt
COc1ccc2[nH]c(C)c(CCNC(=S)Nc3cccc(C)c3)c2c1	-5.2	nt	4.9	7.6	-0.5	nt	nt	nt	nt	nt	nt
Cc1c(/C=C(\CC(=O)O)c2nc3ccccc3s2)cc(C#N)n1C	1.0	-28.4	nt	nt	-1.42	nt	nt	nt	nt	nt	nt
O=C(NC(=S)Nc1cnc2ccccc2c1)c1ccccc1	2.3	0.1	3.8	22.6	20.5*	?	0.0411*	0.0325	0.0123*	0.022*	0.0147*
